ChEMBL document CHEMBL3244219, “Synthesis of [1-sarcosine, 8-O-methylserine]angiotensin II and 1-substituted analogues of [8-threonine]angiotensin II as antagonists of angiotensin II” (J Med Chem, 1977)
Where a SMILES comes first, the peptide text is derived from it. [ ]: non-standard residue; d: D form. The star is where a group is joined. Guanidinoacetyl = N=C(N)NCC(=O)*; NMeI = CC[C@H](C)[C@H](NC)C(=O)O; Me2Gly = CN(C)CC(=O)*; Sar = CNCC(=O)O

How the values were obtained:
Rattus norvegicus [1] = assay: Pressor activity in ganglion-blocked vagotomized rat assessed as rise in blood pressure at 250 ng/kg/min, iv administered as infusion measured after 3 mins relative to control
Rattus norvegicus [2] = assay: Pressor activity in ganglion-blocked vagotomized rat assessed as rise in angiotensin 2 ED20 at 250 ng/kg/min, iv administered as infusion measured during infusion relative to untreated control
Rattus norvegicus [3] = assay: Pressor activity in ganglion-blocked vagotomized rat administered as bolus injection relative to [Asp1,Ile8]angiotension 2; format: functional
Outline: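 Vagotomized, ganglion-blocked rats received a bolus injection of the analogue. Pressor activity is expressed as percent relative to [Asp¹,Ile⁸]angiotensin II, set at 100.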

Rattus norvegicus [4] = assay: Pressor activity in ganglion-blocked vagotomized rat assessed as rise in blood pressure at 250 ng/kg/min, iv administered as infusion measured after 10 mins relative to control
[5] = Antagonist activity at angiotensin 2 receptor in rabbit aortic strip assessed as inhibition of contractile activity; conditions: Oryctolagus cuniculus; read-out: pA2 (converted)
Outline: (§1)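 Rabbit aortic strips; the antagonist opposes angiotensin II-induced contraction. pA₂ is the negative log molar antagonist concentration that reduces the effect of a doubled agonist concentration to that of a single one. It is derived as pA₂ = (log K₂)/n, where n is the slope of log(dose ratio − 1) vs. −log antagonist concentration and K₂ is the y-intercept.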

Oryctolagus cuniculus = species: Oryctolagus cuniculus; assay: Binding affinity to angiotensin 2 receptor in rabbit aortic strip
Outline: as §1

Rattus norvegicus [6] = assay: Pressor activity in ganglion-blocked vagotomized rat assessed as angiotensin 2 ED20 at 250 ng/kg/min, iv administered as infusion measured during infusion
Rattus norvegicus [7] = assay: Pressor activity in ganglion-blocked vagotomized rat assessed as rise in blood pressure at 250 ng/kg/min, iv administered as infusion measured after 30 mins relative to control
Rattus norvegicus [8] = assay: Pressor activity in ganglion-blocked vagotomized rat assessed as rise in blood pressure at 250 ng/kg/min, iv administered as infusion measured after 3 mins relative to control; format: functional
Outline: (§2)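 Vagotomized, ganglion-blocked rats were infused with the analogue. Rise in blood pressure (mmHg) was read at 3, 10 and 30 min of infusion. Values are mean ± error over several rats per analogue.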

Rattus norvegicus [9] = assay: Pressor activity in ganglion-blocked vagotomized rat assessed as rise in blood pressure at 250 ng/kg/min, iv administered as infusion measured after 30 mins relative to control; format: functional
Outline: as §2

Rattus norvegicus [10] = assay: Pressor activity in ganglion-blocked vagotomized rat assessed as rise in blood pressure at 250 ng/kg/min, iv administered as infusion measured after 10 mins relative to control; format: functional
Outline: as §2

Compound | log K (Oryctolagus cuniculus) | Activity (Rattus norvegicus [1]) [mmHg] | Ratio (Rattus norvegicus [2]) | Ratio (Rattus norvegicus [3]) | Activity (Rattus norvegicus [4]) [mmHg] | Kb [5] [nM] | ED20 (Rattus norvegicus [6]) [ng] | Activity (Rattus norvegicus [7]) [mmHg] | Activity (Rattus norvegicus [8]) [mmHg] | Activity (Rattus norvegicus [9]) [mmHg] | Activity (Rattus norvegicus [10]) [mmHg]
CC[C@H](C)[C@H](NC(=O)[C@H](Cc1ccc(O)cc1)NC(=O)[C@@H](NC(=O)[C@H](CCCNC(=N)N)NC(=O)CNC(=N)N)C(C)C)C(=O)N[C@@H](Cc1cnc[nH]1)C(=O)N1CCC[C@H]1C(=O)N[C@H](C(=O)O)[C@@H](C)O (Guanidinoacetyl-RVYIHPT-OH) | 2.12 | 0.5 | 1.02 | 0.15 | 0.75 | 58.9 | 1.14 | 3.5 | – | – | –
H-RVYIHPT-OH | 2.83 | 0.5 | 1.47 | 0.24 | 1.5 | 29.5 | 3.01 | 4.5 | – | – | –
CC[C@H](C)[C@H](NC(=O)[C@H](Cc1ccc(O)cc1)NC(=O)[C@@H](NC(=O)[C@H](CCCNC(=N)N)NC(=O)CNC)C(C)C)C(=O)N[C@@H](Cc1cnc[nH]1)C(=O)N1CCC[C@H]1C(=O)N[C@@H](COC)C(=O)O | 5.58 | – | 24.04 | 0.49 | – | 0.219 | 37 | – | 15.66 | 11.16 | 16.16
CC[C@H](C)[C@H](NC(=O)[C@H](Cc1ccc(O)cc1)NC(=O)[C@@H](NC(=O)[C@H](CCCNC(=N)N)NC(=O)CNC)C(C)C)C(=O)N[C@@H](Cc1cnc[nH]1)C(=O)N1CCC[C@H]1C(=O)N[C@H](C(=O)O)[C@@H](C)OC | 8.39 | – | 62.52 | 0.48 | – | 1.74 | 95.26 | – | 13.82 | 15.06 | 15.88

More lines, main results first:

log K (Oryctolagus cuniculus) | Compound | Activity (Rattus norvegicus [1]) [mmHg] | Ratio (Rattus norvegicus [2]) | Ratio (Rattus norvegicus [3]) | Activity (Rattus norvegicus [4]) [mmHg] | Kb [5] [nM] | ED20 (Rattus norvegicus [6]) [ng] | Activity (Rattus norvegicus [7]) [mmHg] | Activity (Rattus norvegicus [8]) [mmHg] | Activity (Rattus norvegicus [9]) [mmHg] | Activity (Rattus norvegicus [10]) [mmHg]
2.48 | CC[C@H](C)[C@H](NC)C(=O)N[C@@H](CCCNC(=N)N)C(=O)N[C@H](C(=O)N[C@@H](Cc1ccc(O)cc1)C(=O)N[C@H](C(=O)N[C@@H](Cc1cnc[nH]1)C(=O)N1CCC[C@H]1C(=O)N[C@H](C(=O)O)[C@@H](C)O)[C@@H](C)CC)C(C)C (H-[NMeI]RVYIHPT-OH) | 4.33 | 2.37 | 0.12 | 6.66 | 20.9 | 3.59 | 8.05 | – | – | –
8.1 | CC[C@H](C)[C@H](NC(=O)[C@H](Cc1ccc(O)cc1)NC(=O)[C@@H](NC(=O)[C@H](CCCN=C(N)N)NC(=O)CNC)C(C)C)C(=O)N[C@@H](Cc1c[nH]cn1)C(=O)N1CCC[C@H]1C(=O)N[C@H](C(=O)O)[C@@H](C)O (H-[Sar]RVYIHPT-OH) | – | 26.9 | 0.6 | – | 1.62 | 44.55 | – | 9.46 | 9.2 | 9.66
2.83 | CC[C@H](C)[C@H](NC(=O)[C@H](Cc1ccc(O)cc1)NC(=O)[C@@H](NC(=O)[C@H](CCCNC(=N)N)NC(=O)CN(C)C)C(C)C)C(=O)N[C@@H](Cc1cnc[nH]1)C(=O)N1CCC[C@H]1C(=O)N[C@H](C(=O)O)[C@@H](C)O (Me2Gly-RVYIHPT-OH) | – | 4.49 | 0.38 | – | 29.5 | 7.7 | – | 7.5 | 11.71 | 12.57
